Measurements gathered from unrelated publications.
Protocols differ between the studies behind these lines.
Target: Beta-adrenergic receptor kinase 1 (GRK2, Homo sapiens, UniProt P25098)
Residues used in one study (P25098 1-689): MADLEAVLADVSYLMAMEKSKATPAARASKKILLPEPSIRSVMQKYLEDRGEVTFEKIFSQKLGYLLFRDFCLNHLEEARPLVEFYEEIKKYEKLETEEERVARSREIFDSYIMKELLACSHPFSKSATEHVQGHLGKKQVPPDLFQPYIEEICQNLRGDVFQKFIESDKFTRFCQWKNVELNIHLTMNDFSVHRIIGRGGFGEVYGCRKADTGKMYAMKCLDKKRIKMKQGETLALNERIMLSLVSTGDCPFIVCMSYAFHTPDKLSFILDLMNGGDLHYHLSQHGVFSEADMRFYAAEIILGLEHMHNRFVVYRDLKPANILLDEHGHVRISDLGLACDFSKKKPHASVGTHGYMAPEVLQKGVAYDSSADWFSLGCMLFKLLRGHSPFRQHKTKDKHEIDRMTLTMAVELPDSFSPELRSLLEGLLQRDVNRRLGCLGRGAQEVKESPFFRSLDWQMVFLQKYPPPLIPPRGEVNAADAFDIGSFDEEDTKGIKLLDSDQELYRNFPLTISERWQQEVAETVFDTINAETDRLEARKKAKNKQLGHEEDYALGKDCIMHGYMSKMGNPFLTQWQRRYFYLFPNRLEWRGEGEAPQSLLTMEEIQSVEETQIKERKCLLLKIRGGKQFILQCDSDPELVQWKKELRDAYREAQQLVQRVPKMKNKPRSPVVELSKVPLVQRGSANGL

SMILES	test	setting	quantity	result
N[C@H]1CCN(c2nccc(-c3cnn4ncccc34)n2)C1	binding, competition with immobilised ligand	1 µM	remaining binding	80%
N#CCCc1ccc2c(c1)-c1[nH]c3ccc([N+](=O)[O-])cc3c1CC(=O)N2	cell-free assay	0.5 µM	remaining signal	96.4%
COc1cc2ncnc(Nc3ccc(Oc4ccccc4)c(C)c3C)c2cc1OC	enzyme activity, inhibitor	1 µM	inhibition	-2%
CC(C)(C)c1nc2c(s1)c1nc(N)ncc1c1ccc(NS(=O)(=O)c3c(F)cccc3F)c(F)c12	enzyme activity, inhibitor, radiometric	1 µM	remaining activity	90%
CCCS(=O)(=O)Nc1ccc(F)c(C(=O)c2c[nH]c3ncc(-c4ccc(Cl)cc4)cc23)c1F	enzyme activity, inhibitor	1 µM	inhibition	< 20%
CN1CC(Oc2cnc(C#N)cc2-c2ccn3nc(NC(=O)C4CC4)cc3c2)C1	enzyme activity, inhibitor	1 µM	inhibition	5%
O=C1NC(=O)c2cc(Nc3ccc(F)cc3)c(Nc3ccc(F)cc3)cc21	cell-free assay	0.5 µM	remaining signal	104%
O=C(Nc1cnn(-c2csc(C(=O)NC3COC3)c2)c1)Nc1c(F)cccc1Cl	enzyme activity, inhibitor	5 µM	remaining activity	106%
Cc1noc([C@H]2C[C@@H](c3ccc(C(F)(F)F)cc3)CN(C(=O)N3CCS(=O)(=O)C3)C2)n1	cell-free assay, competition with immobilised ligand	1 µM	remaining binding	83%
CC(C)(O)[C@H]1CC[C@H](Nc2ccc3ncc(-c4cccc(C(F)(F)F)c4)n3n2)CC1	enzyme activity, inhibitor	1 µM	remaining activity	116%
CN(C(=O)c1ccccc1)c1cc(N(C)c2ccc3c(c2)CCc2ccc(C(=O)NCCN4CCOCC4)cc2C3=O)ccc1F	cell-free assay, competition with immobilised ligand	1 µM	remaining binding	100%
O=C(Nc1cnn(-c2csc(C(=O)NC3COC3)c2)c1)Nc1ccccc1Cl	enzyme activity, inhibitor	5 µM	remaining activity	96.1%
C[C@H](NC(=O)c1cnc2n1[C@](C)(Cc1ccc(C#N)cc1)C(=O)N2c1cc(Cl)c(F)c(Cl)c1)C(=O)NC1(c2ccccn2)CC1	cell-free assay, competition with immobilised ligand	1 µM	remaining binding	100%
Cc1cc(NC(=O)c2cccc3cc(-c4cccc5[nH]nc(N)c45)ccc23)ccc1F	enzyme activity, inhibitor	0.1 µM	activity vs control	73%
O=C(O)[C@H]1[C@H](Cn2nnc3ccccc3c2=O)CC[C@@H]1C(=O)c1ccc(OCCC2CCOCC2)cc1	cell-free assay, competition with immobilised ligand	1 µM	remaining binding	61%
CCCCNc1ncc2c(-c3ccc(F)cc3)nn(C[C@H]3CC[C@H](N)CC3)c2n1	target engagement in cells, inhibitor, chemoproteomics	20 mM	inhibition	-6.2%
